Screening results: PubChem, several laboratories
TPT1 inh: blocks Candida albicans tRNA 2'-phosphotransferase. recombinant caTPT1, FP RNA substrate dephosphorylation. inhibition, % at 5 µM. 300,000 tested, 0.81% active. AID 1962;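 active = inhibition above the mean of all tested compounds plus 3 SD, set per screening campaign, cut at about 24% in these data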
HNF4A DNA FP: change in binding of human HNF4 alpha to DNA; P41235; 360,000 tested, 0.3% active; HNF4a-FITC DNA binding, fluorescence polarization, 1 h; activity change, % at 10 µM; in the data active = activity change above about 30%, passing the limit was not always enough
CSN deneddyl inh: CSN deneddylation inhibition; Q92905; Purified CSN, SCF-Nedd8-OG deneddylation, fluorescence polarization; inhibition, % at 12.5 µM; 360,000 tested, 0.38% active; AID 651999;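 active = pattern-corrected inhibition above about 35%, with an unprinted fluorescence ratio check between 0.5 and 1.5, limit read from the data, passing the limit was not always enough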
Target sequence (Q92905 whole entry, looked up, one chain of several): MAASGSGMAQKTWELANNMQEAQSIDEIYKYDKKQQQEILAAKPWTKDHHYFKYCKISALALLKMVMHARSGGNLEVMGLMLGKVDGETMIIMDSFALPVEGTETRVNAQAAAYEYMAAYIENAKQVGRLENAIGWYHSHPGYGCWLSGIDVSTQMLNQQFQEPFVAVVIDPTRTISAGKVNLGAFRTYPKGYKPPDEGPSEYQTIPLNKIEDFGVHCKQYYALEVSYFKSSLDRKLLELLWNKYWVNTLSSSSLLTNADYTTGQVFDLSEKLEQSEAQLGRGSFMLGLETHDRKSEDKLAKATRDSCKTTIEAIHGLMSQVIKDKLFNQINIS
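Schedule: reaction 90 min, room temperature / Assay system: HEK293T-derived human Csn5 enzyme / Input: Csn5 at 0.24 nM final / Measure: inhibition of Csn5 cleavage, % / Control set: substrate-only high control, full reaction low control / Technique: fluorescence polarization of the substrate / Buffer or medium: Tris/NaCl/DTT buffer, pH 7.5 / Reagent: SCFSkp2-Nedd8OG substrate at 10 nM final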
Rev-erbA mod: Rev-erb alpha (human) modulation | Rev-erbα–FITC-DNA binding, fluorescence polarization, 90 min | activity, % at 10 µM | 370,000 tested, 0.79% active | AID 1259318;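 active = activity above about 14%, limit read from the data; passing the limit was not always enough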
NR1D1 mod conf: Rev-erb alpha (human) modulation, hit confirmation | shares compounds with Rev-erbA mod | AID 1259319 | activation, % at 25 µM | 3,000 tested, 61% active | Rev-erb alpha FITC-DNA binding, fluorescence polarization, 90 min;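 active = activation at or above a set limit, or at least 3 SD above the negative control mean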
RORg counter: RORgamma DNA-binding activity, dose-response counter-screen | shares compounds with Rev-erbA mod | purified RORgamma protein-FITC-DNA binding, fluorescence polarization | IC50, µM | 910 tested, 8% active;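 active = Compounds whose fitted half-maximal concentration for disrupting protein-DNA binding is below 10 micromolar; the record names Rev-erb in its text, so the target is in doubt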
Numbers stand for hits. Shown are actives, neighbours in structure and some others; about 1.7% of the full set was active somewhere.

What do the screens show for `O=C(NC1CCCC1)[C@@H]1CCCN1C(=O)[C@@H](NS(=O)(=O)c1ccc(F)cc1F)c1ccccc1`?
Rev-erbA mod: inactive

How did COc1ccc(-n2c(C)cc(C(=O)COC(=O)c3cc(NC(=O)c4cccs4)c(OC)c(OC)c3)c2C)cc1 do in these assays?
TPT1 inh: inactive; HNF4A DNA FP: inactive; CSN deneddyl inh: inactive; Rev-erbA mod: 31.9; NR1D1 mod conf: inactive

What do the screens show for `CC1(C)C=C2C(=NN(c3ccccc3)C(N)=C2C#N)CO1`?
TPT1 inh: inactive; HNF4A DNA FP: inactive; CSN deneddyl inh: inactive; Rev-erbA mod: 18.7; NR1D1 mod conf: inactive

How did COc1ccc2c(c1)CCCN2C(=O)C1CCCN(S(=O)(=O)c2cccs2)C1 (centres undefined) do in these assays?
Rev-erbA mod: inactive

Results for COC(=O)c1cc2c(c3c4cc(OC)ccc4n(S(=O)(=O)c4cccc(C)c4)c13)C(=O)N(Cc1ccc(C(F)(F)F)cc1)C2 ?
Rev-erbA mod: 18.2; NR1D1 mod conf: inactive

Results for Cc1nn2c(N)c(C#N)cnc2c1-c1ccc(Cl)cc1 ?
TPT1 inh: inactive; HNF4A DNA FP: inactive; CSN deneddyl inh: inactive; Rev-erbA mod: 50.6; NR1D1 mod conf: 33.8; RORg counter: inactive

Results for COc1ccc(C(=O)c2ccc(OC)c(Br)c2)cc1Br ?
TPT1 inh: inactive; HNF4A DNA FP: inactive; CSN deneddyl inh: inactive; Rev-erbA mod: 113.4; NR1D1 mod conf: 76.7; RORg counter: inactive

What do the screens show for `Cc1ccc(C(=O)CSc2nc(N)cc(=O)[nH]2)cc1C`?
TPT1 inh: inactive; HNF4A DNA FP: inactive; CSN deneddyl inh: inactive; Rev-erbA mod: inactive

How did Cc1cc(C(=O)CSc2nc(N)cc(=O)[nH]2)ccc1F do in these assays?
TPT1 inh: inactive; HNF4A DNA FP: inactive; CSN deneddyl inh: inactive; Rev-erbA mod: inactive

Results for Cc1ccc(-c2c(C#N)c(N)n(-c3ccc(Cl)cc3)c(=O)c2C#N)cc1 ?
HNF4A DNA FP: inactive; CSN deneddyl inh: inactive; Rev-erbA mod: 38; NR1D1 mod conf: 29; RORg counter: inactive

Results for CCN(CC)S(=O)(=O)c1ccc2[nH]cc(C(=O)NCCCN3CCCCC3C)c(=O)c2c1 (centres undefined) ?
TPT1 inh: inactive; HNF4A DNA FP: inactive; CSN deneddyl inh: inactive; Rev-erbA mod: 27; NR1D1 mod conf: inactive

What do the screens show for `C=CCn1c(SCCNC(C)=O)nc2cc(-c3ccccc3)sc2c1=O`?
TPT1 inh: inactive; HNF4A DNA FP: inactive; CSN deneddyl inh: inactive; Rev-erbA mod: 48.8; NR1D1 mod conf: 53.6; RORg counter: inactive

Results for O=C(Nc1cc([N+](=O)[O-])ccc1O)NC1CCS(=O)(=O)C1 (centres undefined) ?
HNF4A DNA FP: inactive; CSN deneddyl inh: inactive; Rev-erbA mod: 16; NR1D1 mod conf: 15

How did Cc1cc2c(s1)c1cnn(Cc3c(Cl)ccc(C)c3F)c(=O)c1n2C do in these assays?
Rev-erbA mod: 233.3; NR1D1 mod conf: 81.2; RORg counter: inactive

How did CCCCCNC(=O)c1c[nH]c2ccc(S(=O)(=O)N3CCC4(CC3)OCCO4)cc2c1=O do in these assays?
TPT1 inh: inactive; HNF4A DNA FP: inactive; CSN deneddyl inh: inactive; Rev-erbA mod: 38; NR1D1 mod conf: 48; RORg counter: inactive

What do the screens show for `CCCC1CCc2c(sc(NC(=O)c3cccs3)c2C(N)=O)C1` (centres undefined)?
TPT1 inh: inactive; HNF4A DNA FP: inactive; CSN deneddyl inh: inactive; Rev-erbA mod: 25.6; NR1D1 mod conf: inactive

How did CCOc1ccc(CCNC(=O)c2cc(-c3ccccc3)c(N3CCOCC3)s2)cc1OCC do in these assays?
TPT1 inh: inactive; HNF4A DNA FP: inactive; CSN deneddyl inh: inactive; Rev-erbA mod: inactive

Results for C=CCN1[C@@H](C)[C@H](c2ccccc2)Oc2cccc(N3CCCC3)c2S1(=O)=O ?
Rev-erbA mod: inactive

Results for O=C1CCCC(O)=C1N=Nc1ccc(Cl)c(Cl)c1 ?
TPT1 inh: inactive; HNF4A DNA FP: inactive; CSN deneddyl inh: inactive; Rev-erbA mod: inactive

What do the screens show for `Cc1ccccc1OCC(=O)Nc1cccc2nsnc12`?
TPT1 inh: inactive; HNF4A DNA FP: inactive; CSN deneddyl inh: inactive; Rev-erbA mod: 105.0; NR1D1 mod conf: 54.6; RORg counter: inactive

Results for COc1cccc(CNC(=O)C[C@H]2CC[C@H]3[C@@H](COc4ccc(NC(=O)c5cccs5)cc4C(=O)N3C)O2)c1 ?
Rev-erbA mod: 59.7; NR1D1 mod conf: 43.0; RORg counter: inactive

Results for CC(=O)OCCCN1CCC2(CCCCC2)C1=O ?
Rev-erbA mod: inactive

How did C=CCN1[C@H](C)[C@H](c2ccccc2)Oc2cc(Br)ccc2S1(=O)=O do in these assays?
Rev-erbA mod: inactive

Results for Cc1n[nH]c(C)c1N1C(=O)c2cccc3c(N4CCCCCC4)ccc(c23)C1=O ?
TPT1 inh: inactive; HNF4A DNA FP: inactive; CSN deneddyl inh: inactive; Rev-erbA mod: 94; NR1D1 mod conf: 90; RORg counter: inactive

How did CCc1nnc(NC(=O)CSc2nc3c(cc2C#N)CCCC3)s1 do in these assays?
TPT1 inh: inactive; HNF4A DNA FP: inactive; CSN deneddyl inh: inactive; Rev-erbA mod: 34; NR1D1 mod conf: 23

Results for O=C(Nc1nc2ccccc2n1Cc1ccc(Cl)cc1)c1ccco1 ?
TPT1 inh: inactive; HNF4A DNA FP: inactive; CSN deneddyl inh: inactive; Rev-erbA mod: 28; NR1D1 mod conf: inactive

How did ON=Cc1ccnc2ccccc12 do in these assays?
HNF4A DNA FP: inactive; CSN deneddyl inh: inactive; Rev-erbA mod: inactive

Results for FC(F)(F)c1cc(-c2ccco2)nc(-n2nnc3ccccc32)n1 ?
TPT1 inh: inactive; HNF4A DNA FP: inactive; CSN deneddyl inh: inactive; Rev-erbA mod: 21; NR1D1 mod conf: inactive

Results for CCNC(=O)Nc1ccc2c(c1)C(=O)N(C)[C@H]1CC[C@H](CC(=O)N[C@H](C)c3ccccc3)O[C@@H]1CO2 ?
Rev-erbA mod: 80.0; NR1D1 mod conf: 55.2; RORg counter: inactive

Results for O=C(c1ccccc1)n1ccc2ccc(-c3ccc4ccn(Cc5ccccc5)c4c3)cc21 ?
Rev-erbA mod: inactive

Results for COc1ccc(-c2csc(NC(=O)CSc3nc(C)cs3)n2)cc1 ?
TPT1 inh: inactive; HNF4A DNA FP: inactive; CSN deneddyl inh: inactive; Rev-erbA mod: inactive

What do the screens show for `N#Cc1c(C(F)(F)F)cc(-c2ccc(Cl)c(Cl)c2)nc1SCCN1CCOCC1`?
TPT1 inh: inactive; HNF4A DNA FP: inactive; CSN deneddyl inh: inactive; Rev-erbA mod: inactive

How did C[n+]1ccc(/C=C/c2c[nH]c3ccc(F)cc23)cc1 do in these assays?
HNF4A DNA FP: inactive; CSN deneddyl inh: inactive; Rev-erbA mod: 125; NR1D1 mod conf: 90; RORg counter: inactive

Results for CCOC(=O)c1ccc(N(CC(C)O)CC(C)O)cc1 (centres undefined) ?
Rev-erbA mod: inactive

Results for N#Cc1c(N)n(CCc2ccc(F)cc2)c2nc3ccccc3nc12 ?
TPT1 inh: inactive; HNF4A DNA FP: inactive; CSN deneddyl inh: inactive; Rev-erbA mod: inactive
